The target in this assay is Kappa-type opioid receptor (Rattus norvegicus) (UniProt P34975). As to the kind of experiment: Agonist activity at rat cloned kappa opioid receptor expressed in CHO cells assessed as inhibition of forskolin-induced cAMP production by scintillation counting relative to Dyn A-(1-13)NH2. The note with it: concentration not given here. Format: functional, cell-based. The method in brief:
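CHO cells stably expressing cloned rat κ receptor, washed in F12 and labelled 4 h with [3H]adenine. Then 40 min at 37 °C with 50 μM forskolin, peptidase inhibitors (bestatin, captopril, L-leucyl-L-leucine) and peptide at 0.1–10,000 nM in 10-fold steps. [3H]cAMP isolated on cation exchange resin and alumina, [14C]cAMP added for recovery, scintillation counted. Efficacy relative to Dyn A-(1-13)NH2. Mean ± SEM, ≥3 assays.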

Chain of Kappa-type opioid receptor (Rattus norvegicus) (P34975 whole entry): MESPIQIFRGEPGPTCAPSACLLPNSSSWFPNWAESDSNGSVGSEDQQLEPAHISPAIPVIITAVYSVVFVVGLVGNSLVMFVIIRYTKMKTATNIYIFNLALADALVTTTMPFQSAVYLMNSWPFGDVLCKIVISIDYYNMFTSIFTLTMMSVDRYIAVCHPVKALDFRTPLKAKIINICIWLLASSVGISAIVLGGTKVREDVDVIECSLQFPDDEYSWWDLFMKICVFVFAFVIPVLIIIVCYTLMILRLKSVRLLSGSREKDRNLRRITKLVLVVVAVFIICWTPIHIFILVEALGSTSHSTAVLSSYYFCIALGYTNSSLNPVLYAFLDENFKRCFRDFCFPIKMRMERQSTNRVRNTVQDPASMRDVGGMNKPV

Regarding `N=C(N)NCCC[C@@H]1NC(=O)[C@@H](NC(=O)[C@H](Cc2ccccc2)NC(=O)CNC(=O)CNC(=O)[C@@H](N)Cc2ccc(O)cc2)C/C=C\C[C@@H](C(=O)N[C@@H](CCCNC(=N)N)C(=O)N2CCC[C@H]2C(=O)N[C@@H](CCCCN)C(N)=O)NC(=O)[C@H](CCCNC(=N)N)NC1=O`, the inhibition is 110%.

Consider `CC[C@H](C)[C@H](NC(=O)[C@H](CCCN=C(N)N)NC(=O)[C@H](CCCN=C(N)N)NC(=O)[C@H](CC(C)C)NC(=O)[C@H](Cc1ccccc1)NC(=O)CNC(=O)CNC(=O)[C@@H](N)Cc1ccc(O)cc1)C(=O)N[C@@H](CCCN=C(N)N)C(=O)N1CCC[C@H]1C(=O)N[C@@H](CCCCN)C(N)=O`, for which the inhibition amounted to 100%.
